PubChem BioAssay AID488947 (Sanford-Burnham Center for Chemical Genomics, 2010)
Calls of active or inactive are those of the source.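 The calls were made as follows: active = compounds letting at most 1% of the green fluorescent tagged protein gather at the cell membrane; inactive = the rest.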

The compounds below were run against G-protein coupled receptor 55 (Homo sapiens) (UniProt Q9Y2T6) (assay: inhibition of agonist-driven PKCbII translocation via GPR55 – imaging, HEK293, PKCbII-GFP, SAR follow-up (AID 488947)). Conditions: HEK293 GPR55 + PKCbetaII-GFP, membrane recruitment imaging.
G-protein coupled receptor 55 (Homo sapiens), sequence (Q9Y2T6 whole entry, looked up): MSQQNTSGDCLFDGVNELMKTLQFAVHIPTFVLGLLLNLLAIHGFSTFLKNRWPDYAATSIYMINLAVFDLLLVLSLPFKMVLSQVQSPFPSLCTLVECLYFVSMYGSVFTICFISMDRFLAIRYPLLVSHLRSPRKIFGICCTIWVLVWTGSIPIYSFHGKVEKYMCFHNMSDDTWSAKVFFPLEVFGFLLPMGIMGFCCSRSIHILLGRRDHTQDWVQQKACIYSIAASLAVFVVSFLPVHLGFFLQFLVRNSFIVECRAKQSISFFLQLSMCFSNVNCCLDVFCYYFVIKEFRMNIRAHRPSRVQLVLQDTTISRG
How it was run: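 Material: transfected HEK293 with GPR55 and PKCβII-GFP; Times: compound pre-incubation 15 min at 37 °C, then AM251 exposure 30 min; Measured by: fluorescence imaging of GFP after 1% PFA fixation, scored by eye; Buffer or medium: serum-free MEM; Dosing: four compound doses between 10 and 100 µM; Replicates: duplicates.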

outcome, active:
Cc1ccc(C2(C(=O)N3CCC(n4nc(-c5ccccc5)oc4=O)CC3)CC2)cc1, Cc1nc(N2CCN(C(=O)c3ccco3)CC2)c2c3c(sc2n1)CCCC3 active; +, Cc1cc(C)c2nc(-c3ccccn3)cc(C(=O)Nc3ccc(S(=O)(=O)Nc4onc(C)c4C)cc3)c2c1
